Sampled rows, rich in hits. Any-hit rate of the full collection: about 1.8%.
UPR XBP1 act: adaptive UPR (XBP1) activation; CHO-XBP1 luciferase reporter, IRE1-XBP1 UPR activation, luminescence; percent of tunicamycin response, DMSO as zero; activation, % at 20 µM; actives 0.33% (n = 330,000);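 active means versus positive control, 20 µM dose yields 30% or more activation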;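 further: 100% = tunicamycin at 10 µg/mL and 0% = DMSO only wells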
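Material: CHO cell line with stable XBP1 luciferase reporter; buffer or medium: F12 medium containing 10% fetal bovine serum; compound: single point, 20 µM final compound, 1% DMSO; incubation: 6 h treatment, 37 °C; measured by: glow luminescence from Steady-Glo reagent; evaluation: activation, % of tunicamycin; control set: tunicamycin high, DMSO low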
UPR CHOP act: activators of apoptotic arm of unfolded protein response (CHOP). CHO-CHOP luciferase reporter, UPR activation, luminescence; percent of tunicamycin response over DMSO baseline. activation, % at 10 µM. actives 0.34% (n = 330,000). AID 449763;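 active means at 10 µM dose, activation of 40% or more, normalized to positive control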;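 further: 100% = tunicamycin at 10 µg/mL and 0% = DMSO alone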
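measured by = luciferase luminescence | assay system = CHO-CHOP cells, stable luciferase reporter of PERK-eIF2a-CHOP signalling | amount = 500 reporter cells seeded per well | timing = 6 h compound exposure at 37 °C after overnight seeding | controls = positive tunicamycin 10 µg/mL, negative DMSO alone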
697 NFkB inh: inhibitors of the PMA/ionomycin-induced NF-kB reporter in 697 B cells; 697 B-cell NF-kB luciferase reporter, 16 h; inhibition, % at 4 µM; actives 0.33% (n = 330,000); AID 435022; in the data active means inhibition above about 35%
CRFR2-BP antag: antagonists of CRF-binding protein/CRF-R2 receptor complex. inhibition, % at 11.8 µM. AID 588475. actives 0.59% (n = 350,000). HEK293 CRF-R2/CRF-BP, CRF-induced calcium fluorescence;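 active means inhibition of the ligand-induced calcium signal above about 50% at the single tested concentration, limit read from the data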
Jurkat NFkB inh: lowers PMA/ionomycin-induced NF-kB signal in Jurkat cells; actives 0.53% (n = 330,000); AID 435003; PMA/ionomycin-induced NF-kB luciferase reporter, luminescence; inhibition, % at 4 µM; in the data active means inhibition above about 50%
697 NFkB conf: inhibitors of the PMA/ionomycin-induced NF-kB reporter in 697 B cells, retest. shares compounds with 697 NFkB inh. actives 35% (n = 2,000). 697 B-cell NF-kB luciferase, 16 h. inhibition, % at 4 µM; in the data active means inhibition mostly above about 28%, no sharp cut-off; inactive means mostly below about 22%
CHOP UPR conf: confirmation of apoptotic unfolded protein response (CHOP) activators; shares compounds with UPR CHOP act; CHO-CHOP cells, CHOP-luciferase reporter luminescence; percent of tunicamycin response, DMSO as zero; activation, % at 10 µM; actives 64% (n = 1,000); AID 463112; in the data active means activation above about 33%;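 further: 0% = DMSO wells and 100% = tunicamycin 10 µg/mL wells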
Starred values were filed as active, the others as inactive; i = inactive; · = not tested or not shown.

SMILES | UPR XBP1 act | UPR CHOP act | 697 NFkB inh | CRFR2-BP antag | Jurkat NFkB inh | CHOP UPR conf | others
CCOC(=O)c1c(-n2c(C)cc(C=C3C(=O)NC(=S)NC3=O)c2C)sc2c1CCCC2 | 4 | 185* | 10 | -5 | 4 | -11
CC(C)N1C(=O)/C(=C/C=C/c2ccco2)C(=O)N(Cc2ccco2)C1=O | 8 | 45* | 10 | -18 | 8 | 156*
CN(CCc1ccccc1)Cc1c[nH]c2ccccc12 | 5 | 88* | -13 | -1 | 3 | 20
N=c1c2c(n(Cc3ccc(Cl)cc3Cl)c3c1CCC3)CCCC2 | -2 | 0 | 68* | 19 | 30 | · | 697 NFkB conf=33*
O=C(c1cccn2c(=O)c3cc(Br)ccc3nc12)N1CCC2(CC1)OCCO2 | 0 | 9 | 3 | -6 | -5 | ·
Cc1nc2c(-c3ccccc3)c(C)nn2c(C)c1CCC(=O)N1CCC2(CC1)OCCO2 | 4 | -3 | -14 | -8 | 0 | ·
CN(C)c1ccc(C(=O)N/N=C/C23CC[C@@H](O)CC2(O)CC[C@@H]2[C@@H]3CCC3(C)C(C4=CC(=O)OC4)CCC23O)cc1 (some centres undefined) | -2 | -1 | i | 54* | -11 | · | 697 NFkB conf=-314
COc1ccc(-n2c(/C=C/c3ccc(O)c(OC)c3)nc3ccccc3c2=O)cc1 | 2 | 4 | 15 | 11 | -15 | ·
O=C(Nc1nccs1)C(Cl)(Cl)Cl | 7 | -1 | 7 | 2 | 0 | ·
CN(C)c1ccc(/C=C/C=C/c2sc3ccccc3[n+]2C)cc1 | 4 | 4 | -44 | 1 | 20 | ·
C=CCn1c(O)c(C(CC)=NC(C)c2ccccc2)c(=O)[nH]c1=O (centres undefined) | 0 | -1 | 61* | -8 | -8 | · | 697 NFkB conf=39*
CCn1c(O)c(N=Nc2cccc(S(=O)(=O)N3CCOCC3)c2)c(=O)n(CC)c1=S | -1 | 41* | 6 | -17 | -1 | 5
COC(=O)C1=C(c2ccc(-c3ccccc3)c(F)c2)C[C@@H]2CC[C@H]1N2C(=O)NCCCOC(C)C | -3 | 1 | 4 | 20 | 4 | ·
C[C@]12CCC3C(CC[C@H]4C[C@H](O)[C@H](O)C[C@]34C)C1CC[C@@H]2O (some centres undefined) | · | · | · | -19 | · | ·
O=c1[nH]c(=S)n(C2CC2)c(O)c1C=Nc1cccc(C(F)(F)F)c1 | 23 | 46* | 6 | -24 | 16 | 36*
Cc1cc(C)cc(N2C(=O)NC(=O)/C(=C\c3cccn3-c3ccccc3)C2=O)c1 | -4 | 189* | 53* | -99 | 10 | 333* | 697 NFkB conf=61*
Cc1ccc(OCCOc2cccc(C=C3C(=O)NC(=O)NC3=O)c2)cc1 | -11 | -3 | -58 | -14 | -5 | ·
NC(Cc1ccccc1Cl)c1nn[nH]n1 (centres undefined) | · | · | · | 0 | · | ·
O=C(N1CCCCCC1)N1CC1 | · | · | · | -5 | · | ·
CN(C)P(=O)(C(Cl)=C(N1CCCCC1)N1CCCCC1)N(C)C | -1 | -1 | 41* | -7 | -17 | · | 697 NFkB conf=23
Cc1[nH]c2ccc(OC(F)(F)F)cc2c1CCNCc1cccc([N+](=O)[O-])c1 | 0 | 0 | -8 | -12 | 20 | ·
CCCCCn1c(=O)c(C(=O)Nc2ncccc2C)c(O)c2ccccc21 | 36* | 46* | -23 | 2 | 2 | 24
Cc1[nH]c2ccccc2c1CN1CCCCC1 | · | · | · | 12 | · | ·
COc1cc(/C=C/[N+](=O)[O-])ccc1O | -3 | 189* | -2 | -7 | 4 | 54*
COc1ccc(S(=O)(=O)N2Cc3cnnn3-c3ccccc3C2C#N)cc1 (centres undefined) | · | · | · | -12 | · | ·
SMILES | UPR XBP1 act | UPR CHOP act | 697 NFkB inh | CRFR2-BP antag | Jurkat NFkB inh | CHOP UPR conf | others
CC(C)NP(=O)(NC(C)C)OP(=O)(NC(C)C)NC(C)C | -7 | -1 | -21 | -8 | 2 | ·
COC(=O)C(C)Oc1cc(C)cc2oc(=O)c3c(c12)CCC3 (centres undefined) | -1 | 2 | 36* | 23 | 14 | · | 697 NFkB conf=55*
C[C@@H]1C[C@H]2OC(=O)C3(CO3)[C@H]2[C@H](O)[C@]2(C)C(=O)C3OC3[C@@H]12 (some centres undefined) | -4 | 37 | -134 | · | -9 | ·
CC12CC(=O)C3C(CCC4CC(=O)C=CC43C)C1CCC2=O (centres undefined) | · | · | · | 0 | · | ·
COC(=O)C1C2c3ccccc3C(c3ccccc32)C1(C)C(=O)OC (centres undefined) | · | · | · | -1 | · | ·
COc1ccc(N2C(=O)/C(=C/c3cccs3)C(=O)NC2=S)cc1 | -7 | 462* | 25 | 7 | 7 | 157*
CCCCn1c(=O)c(C(=O)Nc2ccccc2C)c(O)c2ccccc21 | -2 | 1 | -15 | -8 | -18 | ·
CC1CCC(NC(=O)CNC(=S)N2CC3CC(C2)c2cccc(=O)n2C3)CC1 (centres undefined) | -3 | 2 | 0 | 10 | -9 | ·
CC(=O)OC1CC[C@]2(C#N)[C@H]3CC[C@]4(C)[C@H](C5C=CC(=O)O5)CCC4(O)C3CCC2(O)C1 (some centres undefined) | -2 | 0 | i | 0 | 10 | · | 697 NFkB conf=-246
Cc1nc2cc(-c3cccc(F)c3)nn2c(C)c1CCC(=O)N1CCC2(CC1)OCCO2 | -1 | -1 | 36* | -7 | 18 | · | 697 NFkB conf=36*
O=C1CN=C(c2ccccc2)c2oc3ccc(Br)cc3c2N1 | 0 | 0 | 16 | -10 | 1 | ·
CC(=O)C1CCC2(O)C3CCC4=CC(=O)CCC4(C)C3CCC12C (centres undefined) | · | · | · | 6 | · | ·
COC(=O)C1=C(c2cccc(NC(C)=O)c2)C[C@@H]2CC[C@H]1N2C | -3 | 1 | 16 | -1 | -10 | ·
CC(C)c1ccc(N2C(=O)NC(=O)/C(=C\C=C\c3ccco3)C2=O)cc1 | -5 | 250* | -20 | -143 | 5 | 254*
COc1cccc(N2C(=O)/C(=C/c3ccc(C)o3)C(=O)NC2=S)c1 | -1 | 262* | -14 | -2 | -17 | 0
COc1ccc(N2C(=O)/C(=C/C=C/c3ccccc3[N+](=O)[O-])C(=O)NC2=S)cc1 | -7 | 355* | 8 | -10 | 18 | 90*
Cc1c(C(=O)c2cccc3ccccc23)c2cccc3c2n1[C@H](CN1CCOCC1)CO3 | 29 | 58* | 10 | -58 | -11 | 40*
CC(=O)OC1CC(OC2C(O)CC(OC3C(O)CC(OC4CCC5(C)C(CCC6C5CCC5(C)C(C7=CC(=O)OC7)CCC65O)C4)OC3C)OC2C)OC(C)C1OC1OC(CO)C(O)C(O)C1O (centres undefined) | · | · | · | -17 | · | ·
Cc1ccc(/C=C2\C(=O)NC(=S)N(c3ccc(F)cc3)C2=O)s1 | -8 | 393* | -22 | -23 | -4 | 17

Bioassay records deposited in PubChem BioAssay by Sanford-Burnham Center for Chemical Genomics.
